Data published in ChEMBL document CHEMBL3861959, “Synthesis and antiproliferative evaluation of novel 2-(4H-1,2,4-triazole-3-ylthio)acetamide derivatives as inducers of apoptosis in cancer cells” (Eur J Med Chem, 2016).

Tests used:
[1] = Cytotoxicity against human TK10 cells assessed as cell growth at 10^-5 M after 48 hrs by SRB assay relative to control; assay type: functional; conditions: TK-10, 48 h, read-out: Activity
In short: (§1)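 Single-dose NCI 60-cell-line screen run under the US NCI protocol. Compounds tested at 10 µM. Read-out is growth percent for each cell line.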

[2] = Cytotoxicity against human HCC2998 cells assessed as cell growth at 10^-5 M after 48 hrs by SRB assay relative to control; assay type: functional; conditions: HCC 2998, 48 h, read-out: Activity
In short: (§2)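 NCI single-dose primary screen run under the US NCI protocol. Compounds tested at 10 µM across the 60-cell-line panel, with growth percent reported for each line.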

[3] = Cytotoxicity against human PC3 cells assessed as cell growth at 10^-5 M after 48 hrs by SRB assay relative to control; assay type: functional; conditions: PC-3, 48 h, read-out: Activity; in short: as §2
[4] = Cytotoxicity against human T47D cells assessed as cell growth at 10^-5 M after 48 hrs by SRB assay relative to control; assay type: functional; conditions: read-out: Activity; in short: as §1
[5] = Cytotoxicity against human NCI-H322M cells assessed as cell growth at 10^-5 M after 48 hrs by SRB assay relative to control; assay type: functional; conditions: read-out: Activity; in short: as §2
[6] = Cytotoxicity against human NCI-H23 cells assessed as cell growth at 10^-5 M after 48 hrs by SRB assay relative to control; assay type: functional; conditions: NCI-H23, 48 h, read-out: Activity; in short: as §2
[7] = Cytotoxicity against human NCI-H460 cells assessed as cell growth at 10^-5 M after 48 hrs by SRB assay relative to control; assay type: functional; conditions: NCI-H460, 48 h, read-out: Activity; in short: as §2
[8] = Cytotoxicity against human OVCAR3 cells assessed as cell growth at 10^-5 M after 48 hrs by SRB assay relative to control; assay type: functional; conditions: OVCAR-3, 48 h, read-out: Activity; in short: as §2
[9] = Cytotoxicity against human DU145 cells assessed as cell growth at 10^-5 M after 48 hrs by SRB assay relative to control; assay type: functional; conditions: DU-145, 48 h, read-out: Activity; in short: as §2
[10] = Cytotoxicity against human A498 cells assessed as cell growth at 10^-5 M after 48 hrs by SRB assay relative to control; assay type: functional; conditions: A498, 48 h, read-out: Activity; in short: as §2
[11] = Cytotoxicity against human M14 cells assessed as cell growth at 10^-5 M after 48 hrs by SRB assay relative to control; assay type: functional; conditions: M14, 48 h, read-out: Activity; in short: as §2
[12] = Cytotoxicity against human RXF393 cells assessed as cell growth at 10^-5 M after 48 hrs by SRB assay relative to control; assay type: functional; conditions: RXF 393, 48 h, read-out: Activity; in short: as §2
[13] = Cytotoxicity against human K562 cells assessed as cell growth at 10^-5 M after 48 hrs by SRB assay relative to control; assay type: functional; conditions: K562, 48 h, read-out: Activity; in short: as §2
[14] = Cytotoxicity against human UACC257 cells assessed as cell growth at 10^-5 M after 48 hrs by SRB assay relative to control; assay type: functional; conditions: UACC-257, 48 h, read-out: Activity; in short: as §1
[15] = Cytotoxicity against human SK-MEL-28 cells assessed as cell growth at 10^-5 M after 48 hrs by SRB assay relative to control; assay type: functional; conditions: SK-MEL-28, 48 h, read-out: Activity; in short: as §1
[16] = Cytotoxicity against human SF268 cells assessed as cell growth at 10^-5 M after 48 hrs by SRB assay relative to control; assay type: functional; conditions: SF-268, 48 h, read-out: Activity; in short: as §2
[17] = Antiviral activity against HIV2 ROD infected in human MT4 cells assessed as protection against virus-induced cytopathic effect after 5 days MTT assay; assay type: functional, cell-based, Human immunodeficiency virus type 2 (ISOLATE ROD); conditions: Human immunodeficiency virus 2, MT4, 120 h
In short: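 HIV-1 strain IIIB and HIV-2 strain ROD in MT-4 cells, MTT-based. Test compounds in serial five-fold dilutions, in triplicate wells run alongside mock-infected cells, with untreated infected and mock controls. MT-4 cells resuspended at 6 × 10^5 cells/mL. Absorbance read at 540 and 690 nm, median OD of three wells. EC50 is the 50% effective concentration.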

[18] = Cytotoxicity against human SNB19 cells assessed as cell growth at 10^-5 M after 48 hrs by SRB assay relative to control; assay type: functional; conditions: SNB-19, 48 h, read-out: Activity; in short: as §1
[19] = Cytotoxicity against human SF539 cells assessed as cell growth at 10^-5 M after 48 hrs by SRB assay relative to control; assay type: functional; conditions: SF-539, 48 h, read-out: Activity; in short: as §1
[20] = Cytotoxicity against human MCF7 cells assessed as cell growth at 10^-5 M after 48 hrs by SRB assay relative to control; assay type: functional; conditions: MCF7, 48 h, read-out: Activity; in short: as §2
[21] = Cytotoxicity against human MDA-MB-435 cells assessed as cell growth at 10^-5 M after 48 hrs by SRB assay relative to control; assay type: functional; conditions: MDA-MB-435, 48 h, read-out: Activity; in short: as §2
[22] = Cytotoxicity against human OVCAR8 cells assessed as cell growth at 10^-5 M after 48 hrs by SRB assay relative to control; assay type: functional; conditions: OVCAR-8, 48 h, read-out: Activity; in short: as §2
[23] = Cytotoxicity against human COLO205 cells assessed as cell growth at 10^-5 M after 48 hrs by SRB assay relative to control; assay type: functional; conditions: COLO 205, 48 h, read-out: Activity; in short: as §2
[24] = Cytotoxicity against human HOP62 cells assessed as cell growth at 10^-5 M after 48 hrs by SRB assay relative to control; assay type: functional; conditions: HOP-62, 48 h, read-out: Activity; in short: as §2
[25] = Cytotoxicity against human MDA-MB-231 cells assessed as cell growth at 10^-5 M after 48 hrs by SRB assay relative to control; assay type: functional; conditions: MDA-MB-231, 48 h, read-out: Activity; in short: as §2
[26] = Cytotoxicity against human LOXIMVI cells assessed as cell growth at 10^-5 M after 48 hrs by SRB assay relative to control; assay type: functional; conditions: LOX IMVI, read-out: Activity; in short: as §2
[27] = Cytotoxicity against human HCT15 cells assessed as cell growth at 10^-5 M after 48 hrs by SRB assay relative to control; assay type: functional; conditions: HCT-15, 48 h, read-out: Activity; in short: as §2
[28] = Cytotoxicity against human BT549 cells assessed as cell growth at 10^-5 M after 48 hrs by SRB assay relative to control; assay type: functional; conditions: BT-549, 48 h, read-out: Activity; in short: as §2
[29] = Selectivity index, ratio of CC50 for human MT4 cells to EC50 for HIV2 ROD; assay type: toxicity, cell-based; conditions: read-out: Ratio CC50/EC50
In short: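 HIV-1 IIIB and HIV-2 ROD tested in MT-4 cells by MTT. Serial fivefold dilutions of compound added to triplicate mock- and virus-infected wells. MT-4 cells at 6 × 10^5 cells/mL. Absorbance read at 540/690 nm; median OD of three wells used. CC50 is the concentration reducing mock-infected OD540 by 50%. […]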

[30] = Cytotoxicity against human NCI-H226 cells assessed as cell growth at 10^-5 M after 48 hrs by SRB assay relative to control; assay type: functional; conditions: NCI-H226, 48 h, read-out: Activity; in short: as §2
[31] = Cytotoxicity against human HT-29 cells assessed as cell growth at 10^-5 M after 48 hrs by SRB assay relative to control; assay type: functional; conditions: HT-29, 48 h, read-out: Activity; in short: as §2

Row | SMILES | growth at 10 µM [1] | growth at 10 µM [2] | growth at 10 µM [3] | growth at 10 µM [4] | growth at 10 µM [5] | growth at 10 µM [6] | growth at 10 µM [7] | growth at 10 µM [8] | growth at 10 µM [9] | growth at 10 µM [10] | growth at 10 µM [11] | growth at 10 µM [12] | growth at 10 µM [13] | growth at 10 µM [14] | growth at 10 µM [15] | growth at 10 µM [16] | EC50 [17] | growth at 10 µM [18] | growth at 10 µM [19] | growth at 10 µM [20] | also measured
1 | Cc1ccc(C(C)C)c(OCc2nnc(SCC(=O)Nc3ccc(Cl)cc3)n2Cc2ccccc2)c1 | 71.9% | 89.7% | 71.9% | 78.6% | 72.5% | 80.6% | 17.7% | 63.9% | 90.5% | 78% | 99% | 101% | 97.5% | 105% | 113% | 88.6% | > 65.9 µg/mL | 80.3% | 85.4% | 75.7% | growth at 10 µM [21]: 103%; growth at 10 µM [22]: 67.3%; growth at 10 µM [23]: 78.2%; growth at 10 µM [24]: 81.2%; growth at 10 µM [25]: 75.7%; growth at 10 µM [26]: 64.4%; growth at 10 µM [27]: 76.7%; growth at 10 µM [28]: 97.4%; selectivity ratio [29]: < 1; growth at 10 µM [30]: 88%; growth at 10 µM [31]: 70%
2 | CC(=O)Nc1ccc(OCc2nnc(SCC(=O)Nc3ccc(Br)cc3)n2Cc2ccccc2)cc1 | 87.1% | 85.6% | 54.2% | 69.6% | 81.2% | 75.2% | 74.3% | 102% | 72.6% | 82.1% | 43.5% | 101% | 28.9% | 98.4% | 102% | 70.9% | > 3.99 µg/mL | 92.3% | 92.8% | 70.2% | growth at 10 µM [21]: 66%; growth at 10 µM [22]: 84.8%; growth at 10 µM [23]: 105%; growth at 10 µM [24]: 90.3%; growth at 10 µM [25]: 75%; growth at 10 µM [26]: 33.4%; growth at 10 µM [27]: 60.4%; growth at 10 µM [28]: 72.4%; selectivity ratio [29]: ≤ 1; growth at 10 µM [30]: 80.3%; growth at 10 µM [31]: 93.9%
3 | Cc1ccc(C(C)C)c(OCc2nnc(SCC(=O)Nc3ccc(S(N)(=O)=O)cc3)n2Cc2ccccc2)c1 | 94% | 73.8% | 31.1% | 33.3% | 89.3% | 63.8% | 76.4% | 74.7% | 82.3% | 74.7% | 87.3% | 70.6% | 78.4% | 89% | 89.3% | 74% | > 13 µg/mL | 88.4% | 89.5% | 50% | growth at 10 µM [21]: 76.2%; growth at 10 µM [22]: 41.1%; growth at 10 µM [23]: 90.2%; growth at 10 µM [24]: 79.1%; growth at 10 µM [25]: 69.1%; growth at 10 µM [26]: 68.2%; growth at 10 µM [27]: 64.2%; growth at 10 µM [28]: 65.8%; selectivity ratio [29]: < 1; growth at 10 µM [30]: 66.6%; growth at 10 µM [31]: 72.4%
